Measured values published in ChEMBL document CHEMBL5532695, “4-Trifluoromethyl bithiazoles as broad-spectrum antimicrobial agents for virus-related bacterial infections or co-infections” (RSC Med Chem, 2024).
Calls of active or inactive are those of the source. The rule behind the calls is not given here.

How the values were obtained:
[1] = Cytotoxicity against human HeLa cells assessed as reduction in cell viability by MTT assay; format: toxicity, cell-based
Outline: (§1)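 MTT viability on HeLa or VeroE6 cells, run in parallel with the antiviral assays. CC50 from variable-slope sigmoidal dose–response regression.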

Klebsiella pneumoniae = assay: Synergistic antibacterial activity against Klebsiella pneumoniae ATCC 13833 incubated for 18 to 24 hrs in presence of colistin by broth microdilution method; format: functional; settings: time 18-24 hrs
Escherichia coli [2] = assay: Synergistic antibacterial activity against Escherichia coli CCUGT incubated for 18 to 24 hrs in presence of colistin by broth microdilution method; format: functional; settings: time 18-24 hrs
rhinovirus A16 [3] = assay: microbe, parasite or virus in culture; settings: Rhinovirus A, HeLa, 48 h
Acinetobacter baumannii [4] = assay: Synergistic antibacterial activity against Acinetobacter baumannii ATCC 17978 incubated for 18 to 24 hrs in presence of colistin by broth microdilution method; format: functional; settings: time 18-24 hrs
enterovirus D68 = assay: microbe, parasite or virus in culture; settings: Enterovirus D, HeLa, 48 h
[5] = target: Phosphatidylinositol 4-kinase beta (Homo sapiens, UniProt Q9UBF8); assay: Inhibition of recombinant full length his tagged PI4KB (unknown origin) incubated for 10 mins in presence of ATP by ADP-glo kinase assay
rhinovirus A16 [6] = assay: Antiviral activity against hRVA16 infected in human HeLa cells assessed as effect on release of infectious virus at 5 uM measured after 24 hrs post infection by time of addition assay; format: functional, organism-based
Outline: (§2)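 Time of addition: HeLa cells infected with RVA16 at MOI 0.1. Compound at 5 μM added 1 h before, during, or 1, 2, 4 or 6 h after infection. At 24 h, cells lysed and intracellular viral RNA measured by RV-specific qPCR; supernatant titrated on HeLa cells.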

rhinovirus A16 [7] = assay: Antiviral activity against 7 times N-(4'-(Trifluoromethyl)-2-((3-(trifluoromethyl)phenyl)amino)-[4,5'-bithiazol]-2'-yl)benzamide passaged resistance model of Human rhinovirus 16 infected in human HeLa cells assessed as inhibition of viral replication; format: functional, organism-based; settings: Rhinovirus A
Outline: (§3)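 HeLa cells infected with RVA16 and serially passaged under compound, supernatants harvested at extensive CPE (3–6 dpi), clarified and titrated on HeLa; each passage used prior virus at MOI 0.01, drug concentration doubled when possible; after 7 passages RNA sequenced. Antiviral read-out: HeLa at 33 °C, 48 h, VP3 immunostaining with HRP secondary; EC50 from variable-slope sigmoidal fit.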

Pseudomonas aeruginosa [8] = assay: Synergistic antibacterial activity against Pseudomonas aeruginosa ATCC 27853 incubated for 18 to 24 hrs in presence of colistin by broth microdilution method; format: functional; settings: time 18-24 hrs
Bacillus subtilis [9] = assay: Antibacterial activity against Bacillus subtilis ATCC 6633 assessed as reduction in microbial growth measured after 18 hrs by CLSI based broth microdilution method; format: functional
Outline: (§4)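 MIC by CLSI broth microdilution in Mueller–Hinton medium, triplicate. Inoculum 5 × 10^4 CFU per well. Compounds taken up in DMSO (50 mg mL−1 stock) and diluted in medium. Read after 18 h at 35 ± 2 °C.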

Enterococcus faecalis [10] = assay: Antibacterial activity against Enterococcus faecalis ATCC 29212 assessed as reduction in microbial growth measured after 18 hrs by CLSI based broth microdilution method; format: functional; outline: as §4
rhinovirus A16 [11] = assay: Antiviral activity against 7 times rupintrivir passaged resistance model of Human rhinovirus 16 infected in human HeLa cells assessed as inhibition of viral replication; format: functional, organism-based; settings: Rhinovirus A; outline: as §3
Pseudomonas aeruginosa [12] = assay: Synergistic antibacterial activity against colistin resistant MDR Pseudomonas aeruginosa SI-270 incubated for 18 to 24 hrs in presence of colistin by broth microdilution method; format: functional; settings: time 18-24 hrs
Outline: (§5)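 Minimum antibacterial concentration (MAC) by broth microdilution in Mueller–Hinton medium with a fixed subinhibitory colistin concentration of 2 μg mL−1 against colistin-resistant Gram-negative clinical isolates; inoculum 5 × 10^4 CFU per well, 35 ± 2 °C; triplicate.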

Zika virus = assay: microbe, parasite or virus in culture; settings: Vero C1008, 72 h
rhinovirus A16 [13] = assay: Antiviral activity against hRVA16 infected in human HeLa cells assessed as effect on RNA intracellular level at 5 uM pretreated for 1 hrs before infection and measured after 1 to 6 hrs post infection by time of addition assay; format: functional, organism-based; settings: time 2-7 hrs; outline: as §2
[14] = Cytotoxicity against african green monkey Vero E6 cells assessed as reduction in cell viability by MTT assay; format: toxicity, cell-based; settings: chlorocebus sabaeus, Vero E6 cells (Vero C1008); outline: as §1
Escherichia coli [15] = assay: Synergistic antibacterial activity against colistin resistant mcr-positive Escherichia coli SI-63 incubated for 18 to 24 hrs in presence of colistin by broth microdilution method; format: functional; settings: time 18-24 hrs; outline: as §5
Staphylococcus aureus [16] = assay: Antibacterial activity against Staphylococcus aureus ATCC 25923 assessed as reduction in microbial growth measured after 18 hrs by CLSI based broth microdilution method; format: functional; outline: as §4
Acinetobacter baumannii [17] = assay: Synergistic antibacterial activity against colistin/carbapenem resistant MDR Acinetobacter baumannii N50 incubated for 18 to 24 hrs in presence of colistin by broth microdilution method; format: functional; settings: time 18-24 hrs; outline: as §5
Streptococcus pyogenes [18] = assay: Antibacterial activity against Streptococcus pyogenes ATCC 12344 assessed as reduction in microbial growth measured after 18 hrs by CLSI based broth microdilution method; format: functional; outline: as §4
Enterococcus faecium [19] = assay: Antibacterial activity against Vancomycin resistant Enterococcus faecium SI-3856B assessed as reduction in microbial growth measured after 18 hrs by CLSI based broth microdilution method; format: functional
Outline: (§6)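 Gram-positive clinical isolates; compounds dissolved in DMSO (50 mg mL−1 stock) and diluted in medium; MIC by CLSI broth microdilution in Mueller–Hinton medium, inoculum 5 × 10^4 CFU per well, read after 18 h at 35 ± 2 °C; triplicate.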

Enterococcus faecium [20] = assay: Antibacterial activity against Vancomycin/teicoplanin resistant Enterococcus faecium SI-759 assessed as reduction in microbial growth measured after 18 hrs by CLSI based broth microdilution method; format: functional; outline: as §6
Staphylococcus aureus [21] = assay: Antibacterial activity against methicillin-resistant Staphylococcus aureus ATCC 43300 assessed as reduction in microbial growth measured after 18 hrs by CLSI based broth microdilution method; format: functional; outline: as §6
[22] = system: Staphylococcus epidermidis; assay: Bactericidal activity against linezolid-resistant Staphylococcus epidermidis SI-1266 assessed as reduction in microbial growth measured after 18 hrs by CLSI based broth microdilution method; format: functional
Staphylococcus aureus [23] = assay: Bactericidal activity against methicillin-resistant Staphylococcus aureus ATCC 43300 assessed as reduction in microbial growth measured after 18 hrs by CLSI based broth microdilution method; format: functional
Staphylococcus warneri [24] = assay: Bactericidal activity against oxacillin-resistant Staphylococcus warneri SI-5/2011 assessed as reduction in microbial growth measured after 18 hrs by CLSI based broth microdilution method; format: functional
Staphylococcus aureus [25] = assay: Bactericidal activity against Staphylococcus aureus ATCC 25923 assessed as reduction in microbial growth measured after 18 hrs by CLSI based broth microdilution method; format: functional
Outline: (§7)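 MBC by CLSI broth microdilution in Mueller–Hinton medium, triplicate. Inoculum 5 × 10^4 CFU per well. Read after 18 h at 35 ± 2 °C.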

Enterococcus faecium [26] = assay: Bactericidal activity against Vancomycin/teicoplanin resistant Enterococcus faecium SI-759 assessed as reduction in microbial growth measured after 18 hrs by CLSI based broth microdilution method; format: functional
[27] = system: Staphylococcus epidermidis; assay: Antibacterial activity against linezolid-resistant Staphylococcus epidermidis SI-1266 assessed as reduction in microbial growth measured after 18 hrs by CLSI based broth microdilution method; format: functional; outline: as §6
Bacillus subtilis [28] = assay: Bactericidal activity against Bacillus subtilis ATCC 6633 assessed as reduction in microbial growth measured after 18 hrs by CLSI based broth microdilution method; format: functional; outline: as §7
Enterococcus faecium [29] = assay: Antibacterial activity against Vancomycin resistant Enterococcus faecium SI-1831 assessed as reduction in microbial growth measured after 18 hrs by CLSI based broth microdilution method; format: functional; outline: as §6
Enterococcus faecium [30] = assay: Bactericidal activity against Vancomycin resistant Enterococcus faecium SI-3856B assessed as reduction in microbial growth measured after 18 hrs by CLSI based broth microdilution method; format: functional
Enterococcus faecalis [31] = assay: Bactericidal activity against Enterococcus faecalis ATCC 29212 assessed as reduction in microbial growth measured after 18 hrs by CLSI based broth microdilution method; format: functional; outline: as §7
[32] = system: Staphylococcus haemolyticus; assay: Antibacterial activity against oxacillin-resistant Staphylococcus haemolyticus SI-6/2011 assessed as reduction in microbial growth measured after 18 hrs by CLSI based broth microdilution method; format: functional; outline: as §6
Streptococcus pyogenes [33] = assay: Bactericidal activity against Streptococcus pyogenes ATCC 12344 assessed as reduction in microbial growth measured after 18 hrs by CLSI based broth microdilution method; format: functional; outline: as §7
Staphylococcus warneri [34] = assay: Antibacterial activity against oxacillin-resistant Staphylococcus warneri SI-5/2011 assessed as reduction in microbial growth measured after 18 hrs by CLSI based broth microdilution method; format: functional; outline: as §6
Enterococcus faecium [35] = assay: Bactericidal activity against Vancomycin resistant Enterococcus faecium SI-1831 assessed as reduction in microbial growth measured after 18 hrs by CLSI based broth microdilution method; format: functional

Chain of Phosphatidylinositol 4-kinase beta (Q9UBF8 whole entry): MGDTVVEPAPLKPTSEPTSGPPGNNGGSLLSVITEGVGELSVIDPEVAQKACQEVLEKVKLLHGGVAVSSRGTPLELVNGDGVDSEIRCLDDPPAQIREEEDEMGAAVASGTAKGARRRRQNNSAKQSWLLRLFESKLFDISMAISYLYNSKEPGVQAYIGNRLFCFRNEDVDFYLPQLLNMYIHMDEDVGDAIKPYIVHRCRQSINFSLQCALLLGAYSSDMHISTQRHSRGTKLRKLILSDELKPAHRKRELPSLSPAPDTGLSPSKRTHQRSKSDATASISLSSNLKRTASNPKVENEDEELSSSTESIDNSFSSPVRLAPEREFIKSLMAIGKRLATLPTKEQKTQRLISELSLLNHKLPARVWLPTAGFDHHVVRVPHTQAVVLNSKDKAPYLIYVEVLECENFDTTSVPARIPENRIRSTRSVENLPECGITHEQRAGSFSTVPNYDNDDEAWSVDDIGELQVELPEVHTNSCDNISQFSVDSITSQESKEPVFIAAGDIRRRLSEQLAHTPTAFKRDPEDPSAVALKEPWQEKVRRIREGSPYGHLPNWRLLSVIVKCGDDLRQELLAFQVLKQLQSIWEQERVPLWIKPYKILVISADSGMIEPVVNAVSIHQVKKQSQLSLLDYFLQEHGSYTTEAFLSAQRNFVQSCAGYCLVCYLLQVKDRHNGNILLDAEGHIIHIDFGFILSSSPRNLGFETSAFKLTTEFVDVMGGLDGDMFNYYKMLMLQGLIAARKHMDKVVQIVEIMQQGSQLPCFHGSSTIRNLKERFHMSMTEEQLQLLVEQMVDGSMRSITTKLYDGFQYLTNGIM

`O=C(Nc1nc(C(F)(F)F)c(-c2csc(Nc3cccc(C(F)(F)F)c3)n2)s1)c1ccccc1` gave a CC50 [1] of over 50 µM, an MAC (Klebsiella pneumoniae) of 64 µg/mL and an MAC (Escherichia coli [2]) of 2 µg/mL. The IC50 (rhinovirus A16 [3]) was 0.49 µM, the MAC (Acinetobacter baumannii [4]) was 8 µg/mL and the IC50 (enterovirus D68) was 1.11 µM. The IC50 [5] was “Not Active”, the Activity (rhinovirus A16 [6]) was “Active” and the EC50 (rhinovirus A16 [7]) was 4.32 µM. For the same compound, the MAC (Pseudomonas aeruginosa [8]) was over 64 µg/mL, the MIC (Bacillus subtilis [9]) was over 32 µg/mL and the MIC (Enterococcus faecalis [10]) was over 32 µg/mL. For the same compound, the EC50 (rhinovirus A16 [11]) was 1.04 µM, the MAC (Pseudomonas aeruginosa [12]) was 16 µg/mL and the IC50 (Zika virus) was 4.62 µM. For the same compound, the Activity (rhinovirus A16 [13]) was “Active”, the CC50 [14] was 35.9 µM and the MAC (Escherichia coli [15]) was 1 µg/mL. It also gave an MIC (Staphylococcus aureus [16]) of over 32 µg/mL, an MAC (Acinetobacter baumannii [17]) of 0.06 µg/mL and an MIC (Streptococcus pyogenes [18]) of over 32 µg/mL.
Compound `CC(C)(C)C(=O)Nc1nc(C(F)(F)F)c(-c2csc(Nc3cccc(C(F)(F)F)c3)n2)s1` has an MIC (Enterococcus faecium [19]) of 4 µg/mL, an MIC (Enterococcus faecium [20]) of 2 µg/mL and an MIC (Staphylococcus aureus [21]) of 4 µg/mL. It also gave a CC50 [1] of 46 µM, an MBC [22] of over 64 µg/mL and an MBC (Staphylococcus aureus [23]) of 32 µg/mL. For the same compound, the MAC (Klebsiella pneumoniae) was 4 µg/mL, the MBC (Staphylococcus warneri [24]) was 64 µg/mL and the MAC (Escherichia coli [2]) was 4 µg/mL. It also gave an MBC (Staphylococcus aureus [25]) of 32 µg/mL, an IC50 (rhinovirus A16 [3]) of 1.82 µM and an MAC (Acinetobacter baumannii [4]) of 4 µg/mL. The IC50 (enterovirus D68) was 8.37 µM, the MBC (Enterococcus faecium [26]) was 4 µg/mL and the IC50 ([5]; read-out: IC50) was over 50 µM. For the same compound, the MIC [27] was 16 µg/mL, the MBC (Bacillus subtilis [28]) was 8 µg/mL and the MAC (Pseudomonas aeruginosa [8]) was over 64 µg/mL. It also gave an MIC (Enterococcus faecium [29]) of 2 µg/mL, an MBC (Enterococcus faecium [30]) of over 64 µg/mL and an MBC (Enterococcus faecalis [31]) of over 32 µg/mL. The MIC (Bacillus subtilis [9]) was 4 µg/mL, the MIC [32] was over 64 µg/mL and the MIC (Enterococcus faecalis [10]) was 8 µg/mL. The MBC (Streptococcus pyogenes [33]) was 4 µg/mL, the MAC (Pseudomonas aeruginosa [12]) was 2 µg/mL and the MIC (Staphylococcus warneri [34]) was 4 µg/mL. For the same compound, the IC50 (Zika virus) was 11.5 µM, the MBC (Enterococcus faecium [35]) was over 64 µg/mL and the CC50 [14] was over 50 µM. For the same compound, the MAC (Escherichia coli [15]) was 0.5 µg/mL, the MIC (Staphylococcus aureus [16]) was 8 µg/mL and the MAC (Acinetobacter baumannii [17]) was 0.03 µg/mL. For the same compound, the MIC (Streptococcus pyogenes [18]) was 4 µg/mL.
Work on `CC(C)S(=O)(=O)n1c(N)nc2ccc(/C(=N/O)c3ccccc3)cc21` [ENVIROXIME] yielded an EC50 (rhinovirus A16 [3]) of 0.049 µM, an EC50 (rhinovirus A16 [7]) of 0.027 µM and an EC50 (rhinovirus A16 [11]) of 0.027 µM.
